Assay [1] in a line: Cytotoxicity against human high-grade leiomyosarcoma cells after overnight incubation by Alamar blue assay. The class given is functional, cell-based. The method in brief:
(§1)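 Primary tumor cell cultures that passed histological and cytological screening; thawed at 37 °C, resuspended in maintenance medium, live/dead counted, plated at 1.0 × 10^3 cells/well. Samples added at 1/10 cell suspension volume, overnight at 37 °C. Alamar Blue then added at 1/10 well volume; fluorescence (ex 530, em 590 nm) read at 3 h and 3 days post-dye. Percent inhibition versus untreated and cell-free controls gave IC50.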

Assay [2] is described as follows: Cytotoxicity against human primary soft tissue sarcoma cells after overnight incubation by Alamar blue assay. In kind it is functional, cell-based. The method in brief:
as §1
(Resazurin is reduced to fluorescent resorufin, in cell work by metabolically active cells.)

In the case of `C/C1=C\C(=O)OC[C@]23CCC(CO)=C[C@H]2O[C@@H]2C[C@@H](OC(=O)/C=C\C=C\[C@H]([C@@H](C)O)OCC1)[C@@]3(C)[C@]21CO1`, the half-inhibitory concentration (IC50) (as a rule, the concentration that gives 50% inhibition) turned out to be 0.085 pM in assay [1] and 0.046 pM in assay [2].
Taken in the same sequence, the figures for `CC1=C[C@H]2O[C@@H]3C[C@@H](OC(=O)/C=C/C=C\C(OCCC4=CCOC4=O)C(C)O)[C@](C)([C@@]2(COC(=O)/C=C(\C)CCO)CC1)[C@]31CO1` (stereo partly specified) [TRICHOVERRITONE] were 0.026 pM and 0.13 pM.
For the compound `CC1=C[C@H]2O[C@@H]3C[C@@H](OC(=O)/C=C/C=C\C(OCCC4=CCOC4=O)C(C)O)[C@](C)([C@@]2(CO)CC1)[C@]31CO1` (stereo partly specified), the IC50 in assay [1] was 0.018 pM; in assay [2], 0.03 pM.
